Values after ≈ are worked out from the molar mass of the structure shown.
Tests used:
Assay type in all cases: functional
[1] = system: Candida albicans; experiment: Antifungal activity against Candida albicans isolates from HIV infected patient before fluconazole therapy by NCCLS M27-A2 method
In short: (§1)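 Broth dilution per NCCLS M27-A2, with azoles serially diluted in high-resolution antifungal assay medium over 0.125–128, 0.03–64 or 0.06–128 μg/ml depending on the drug. MIC endpoints were read spectrophotometrically at 540 nm. Values are reported per species or source group as median and range.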

[2] = system: Candida albicans; experiment: Antifungal activity against Candida albicans isolates from HIV infected patient during fluconazole therapy by NCCLS M27-A2 method; in short: as §1
[3] = system: Candida albicans; experiment: Antifungal activity against Candida albicans isolates from animals by NCCLS M27-A2 method; in short: as §1
[4] = system: Candida albicans; experiment: Antifungal activity against Candida albicans isolates by NCCLS M27-A2 method; in short: as §1
[5] = system: Nakaseomyces glabratus; experiment: Antifungal activity against Candida glabrata isolates from feeding stuffs by NCCLS M27-A2 method; in short: as §1
[6] = system: Nakaseomyces glabratus; experiment: Antifungal activity against Candida glabrata ATCC 90030 by NCCLS M27-A2 method; in short: as §1
[7] = system: Pichia kudriavzevii; experiment: Antifungal activity against Candida krusei isolates from grapes and feeding stuffs by NCCLS M27-A2 method; in short: as §1
[8] = system: Pichia kudriavzevii; experiment: Antifungal activity against Candida krusei ATCC 6258 by NCCLS M27-A2 method; in short: as §1
[9] = system: Pichia fermentans; experiment: Antifungal activity against Candida lambica isolates from grapes by NCCLS M27-A2 method; in short: as §1
[10] = system: Pichia norvegensis; experiment: Antifungal activity against Candida norvegensis isolates from grapes by NCCLS M27-A2 method; in short: as §1
[11] = system: Candida parapsilosis; experiment: Antifungal activity against Candida parapsilosis ATCC 22013 by NCCLS M27-A2 method; details: Lodderomyces parapsilosis
[12] = system: Diutina rugosa; experiment: Antifungal activity against Candida rugosa isolates from feeding stuff by NCCLS M27-A2 method; in short: as §1
[13] = system: Starmerella stellata; experiment: Antifungal activity against sCandida stellata isolates from grapes by NCCLS M27-A2 method; in short: as §1
[14] = system: Cryptococcus neoformans; experiment: Antifungal activity against Cryptococcus neoformans ATCC 90112 by NCCLS M27-A2 method
[15] = system: Wickerhamomyces anomalus; experiment: Antifungal activity against Pichia anomala isolates from grapes by NCCLS M27-A2 method; details: Hansenula anomala; in short: as §1
[16] = system: Hanseniaspora uvarum; experiment: Antifungal activity against sKloeckera apiculata isolates from grapes by NCCLS M27-A2 method; in short: as §1
[17] = system: Rhodotorula; experiment: Antifungal activity against Rhodotorula sp. isolates from grapes by NCCLS M27-A2 method; in short: as §1
[18] = system: Saccharomyces cerevisiae; experiment: Antifungal activity against sSaccharomyces cerevisiae isolates from grapes by NCCLS M27-A2 method; in short: as §1
[19] = system: Saccharomycopsis; experiment: Antifungal activity against Saccharomycopsis guttulata isolates from feeding stuff by NCCLS M27-A2 method; in short: as §1

Structure (SMILES) | MIC50 [1] | MIC50 [2] | MIC50 [3] | MIC50 [4] | MIC50 [5] | MIC50 [6] | MIC50 [7] | MIC50 [8] | MIC50 [9] | MIC50 [10] | MIC50 [11] | MIC50 [12] | MIC50 [13] | MIC50 [14] | MIC50 [15] | MIC50 [16] | MIC50 [17] | MIC50 [18] | MIC50 [19]
CCCC(Cn1cncn1)c1ccc(Cl)cc1Cl (stereo unspecified) [PENCONAZOLE] | 0.25 µg/mL (≈ 0.88 µM) | 12 µg/mL (≈ 42.2 µM) | 2 µg/mL (≈ 7.04 µM) | 2 µg/mL (≈ 7.04 µM) | 4 µg/mL (≈ 14.1 µM) | 4 µg/mL (≈ 14.1 µM) | 128 µg/mL (≈ 450 µM) | 64 µg/mL (≈ 225 µM) | 64 µg/mL (≈ 225 µM) | 64 µg/mL (≈ 225 µM) | 8 µg/mL (≈ 28.2 µM) | 1 µg/mL (≈ 3.52 µM) | 96 µg/mL (≈ 338 µM) | 4 µg/mL (≈ 14.1 µM) | 8 µg/mL (≈ 28.2 µM) | 0.5 µg/mL (≈ 1.76 µM) | 16 µg/mL (≈ 56.3 µM) | 2 µg/mL (≈ 7.04 µM) | 8 µg/mL (≈ 28.2 µM)
C[C@@H](c1ncncc1F)[C@](O)(Cn1cncn1)c1ccc(F)cc1F [VORICONAZOLE] | 0.03 µg/mL (≈ 0.0859 µM) | 1.5 µg/mL (≈ 4.29 µM) | 0.03 µg/mL (≈ 0.0859 µM) | 0.03 µg/mL (≈ 0.0859 µM) | 0.25 µg/mL (≈ 0.716 µM) | 2 µg/mL (≈ 5.73 µM) | 1 µg/mL (≈ 2.86 µM) | 1 µg/mL (≈ 2.86 µM) | 2 µg/mL (≈ 5.73 µM) | 2 µg/mL (≈ 5.73 µM) | 0.06 µg/mL (≈ 0.172 µM) | 0.03 µg/mL (≈ 0.0859 µM) | 1 µg/mL (≈ 2.86 µM) | 0.25 µg/mL (≈ 0.716 µM) | 0.25 µg/mL (≈ 0.716 µM) | 0.03 µg/mL (≈ 0.0859 µM) | 0.06 µg/mL (≈ 0.172 µM) | 0.5 µg/mL (≈ 1.43 µM) | 0.12 µg/mL (≈ 0.344 µM)
CC(=O)N1CCN(c2ccc(OCC3COC(Cn4ccnc4)(c4ccc(Cl)cc4Cl)O3)cc2)CC1 (stereo unspecified) [KETOCONAZOLE] | 0.25 µg/mL (≈ 0.47 µM) | 2 µg/mL (≈ 3.76 µM) | 0.5 µg/mL (≈ 0.941 µM) | 0.03 µg/mL (≈ 0.0565 µM) | 4 µg/mL (≈ 7.53 µM) | 8 µg/mL (≈ 15.1 µM) | 8 µg/mL (≈ 15.1 µM) | 2 µg/mL (≈ 3.76 µM) | 4 µg/mL (≈ 7.53 µM) | 2 µg/mL (≈ 3.76 µM) | 0.12 µg/mL (≈ 0.226 µM) | 0.25 µg/mL (≈ 0.47 µM) | 8 µg/mL (≈ 15.1 µM) | 2 µg/mL (≈ 3.76 µM) | 1 µg/mL (≈ 1.88 µM) | 0.25 µg/mL (≈ 0.47 µM) | 0.5 µg/mL (≈ 0.941 µM) | 2 µg/mL (≈ 3.76 µM) | 2 µg/mL (≈ 3.76 µM)
CCC(C)n1ncn(-c2ccc(N3CCN(c4ccc(OCC5COC(Cn6cncn6)(c6ccc(Cl)cc6Cl)O5)cc4)CC3)cc2)c1=O (stereo unspecified) [ITRACONAZOLE] | 0.06 µg/mL (≈ 0.085 µM) | 0.75 µg/mL (≈ 1.06 µM) | 0.12 µg/mL (≈ 0.17 µM) | 0.06 µg/mL (≈ 0.085 µM) | 1 µg/mL (≈ 1.42 µM) | 4 µg/mL (≈ 5.67 µM) | 1 µg/mL (≈ 1.42 µM) | 0.5 µg/mL (≈ 0.709 µM) | 2 µg/mL (≈ 2.83 µM) | 1 µg/mL (≈ 1.42 µM) | 0.25 µg/mL (≈ 0.354 µM) | 0.06 µg/mL (≈ 0.085 µM) | 2 µg/mL (≈ 2.83 µM) | 0.5 µg/mL (≈ 0.709 µM) | 0.5 µg/mL (≈ 0.709 µM) | 0.25 µg/mL (≈ 0.354 µM) | 0.06 µg/mL (≈ 0.085 µM) | 2 µg/mL (≈ 2.83 µM) | 0.5 µg/mL (≈ 0.709 µM)
CC(C)(C)C(O)C(Oc1ccc(Cl)cc1)n1cncn1 (stereo unspecified) [TRIADIMENOL] | 2 µg/mL (≈ 6.76 µM) | 64 µg/mL (≈ 216 µM) | 1.5 µg/mL (≈ 5.07 µM) | 2 µg/mL (≈ 6.76 µM) | 8 µg/mL (≈ 27 µM) | 8 µg/mL (≈ 27 µM) | 64 µg/mL (≈ 216 µM) | 32 µg/mL (≈ 108 µM) | 128 µg/mL (≈ 433 µM) | 64 µg/mL (≈ 216 µM) | 16 µg/mL (≈ 54.1 µM) | 1 µg/mL (≈ 3.38 µM) | 128 µg/mL (≈ 433 µM) | 4 µg/mL (≈ 13.5 µM) | 16 µg/mL (≈ 54.1 µM) | 0.25 µg/mL (≈ 0.845 µM) | 64 µg/mL (≈ 216 µM) | 8 µg/mL (≈ 27 µM) | 16 µg/mL (≈ 54.1 µM)
CC(C)(C)C(O)(CCc1ccc(Cl)cc1)Cn1cncn1 (stereo unspecified) [TEBUCONAZOLE] | 0.75 µg/mL (≈ 2.44 µM) | 24 µg/mL (≈ 78 µM) | 0.185 µg/mL (≈ 0.601 µM) | 0.06 µg/mL (≈ 0.195 µM) | 2 µg/mL (≈ 6.5 µM) | 8 µg/mL (≈ 26 µM) | 64 µg/mL (≈ 208 µM) | 32 µg/mL (≈ 104 µM) | 16 µg/mL (≈ 52 µM) | 4 µg/mL (≈ 13 µM) | 1 µg/mL (≈ 3.25 µM) | 0.06 µg/mL (≈ 0.195 µM) | 64 µg/mL (≈ 208 µM) | 4 µg/mL (≈ 13 µM) | 4 µg/mL (≈ 13 µM) | 0.06 µg/mL (≈ 0.195 µM) | 1 µg/mL (≈ 3.25 µM) | 1 µg/mL (≈ 3.25 µM) | 4 µg/mL (≈ 13 µM)
OC(Cn1cncn1)(Cn1cncn1)c1ccc(F)cc1F [FLUCONAZOLE] | 2.25 µg/mL (≈ 7.35 µM) | 128 µg/mL (≈ 418 µM) | 0.25 µg/mL (≈ 0.816 µM) | 0.12 µg/mL (≈ 0.392 µM) | 32 µg/mL (≈ 104 µM) |  | 64 µg/mL (≈ 209 µM) | 64 µg/mL (≈ 209 µM) | 128 µg/mL (≈ 418 µM) | 128 µg/mL (≈ 418 µM) | 2 µg/mL (≈ 6.53 µM) | 1 µg/mL (≈ 3.27 µM) | 64 µg/mL (≈ 209 µM) | 8 µg/mL (≈ 26.1 µM) | 2 µg/mL (≈ 6.53 µM) | 0.5 µg/mL (≈ 1.63 µM) | 16 µg/mL (≈ 52.2 µM) | 8 µg/mL (≈ 26.1 µM) | 1 µg/mL (≈ 3.27 µM)
O=c1c2cc(F)ccc2nc(-n2cncn2)n1-c1ccc(Cl)cc1Cl [FLUQUINCONAZOLE] | 0.375 µg/mL (≈ 0.997 µM) | 64 µg/mL (≈ 170 µM) | 0.5 µg/mL (≈ 1.33 µM) | 0.5 µg/mL (≈ 1.33 µM) | 1 µg/mL (≈ 2.66 µM) | 32 µg/mL (≈ 85.1 µM) | 128 µg/mL (≈ 340 µM) | 128 µg/mL (≈ 340 µM) | 64 µg/mL (≈ 170 µM) | 64 µg/mL (≈ 170 µM) | 2 µg/mL (≈ 5.32 µM) | 0.12 µg/mL (≈ 0.319 µM) | 64 µg/mL (≈ 170 µM) | 0.12 µg/mL (≈ 0.319 µM) | 4 µg/mL (≈ 10.6 µM) | 0.12 µg/mL (≈ 0.319 µM) | 0.5 µg/mL (≈ 1.33 µM) | 0.25 µg/mL (≈ 0.665 µM) | 64 µg/mL (≈ 170 µM)

— ChEMBL document CHEMBL1155174, “Cross-resistance to medical and agricultural azole drugs in yeasts from the oropharynx of human immunodeficiency virus patients and from environmental Bavarian vine grapes” (2007)
